From ChEMBL document CHEMBL4342520, “Discovery, Structure-Activity Relationship, and Biological Activity of Histone-Competitive Inhibitors of Histone Acetyltransferases P300/CBP” (J Med Chem, 2020) come the findings set out here.

Assay [1] has as its target T1, Histone acetyltransferase p300 (Homo sapiens, UniProt Q09472). Nature of the assay: Inhibition of recombinant human GST-tagged p300 HAT domain (1195 to 1673 residues) expressed in Escherichia coli BL21 codon plus cells at 10 uM using Histone H3 peptide (1 to 21) and [3H]acetyl-CoA as substrate preincubated with enzyme for 10 mins followed by substrate addition and measured after 30 mins by scintillation counting method relative to control.

Assay [2] has as its target T1, Histone acetyltransferase p300. Put plainly: Inhibition of recombinant human GST-tagged p300 HAT domain (1195 to 1673 residues) expressed in Escherichia coli BL21 codon plus cells using Histone H3 peptide (1 to 21) and [3H]acetyl-CoA as substrate preincubated with enzyme for 10 mins followed by substrate addition and measured after 30 mins by scintillation counting method. In a few lines: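 The compound (100 nM to 10 µM) was preincubated with p300-HAT (10 nM) for 10 min at 25 °C in 50 mM phosphate buffer pH 7.0 with 0.01% Brij-35. Incorporation of [3H]acetyl from Ac-CoA into histone H3 (1-21) peptide was captured on filter paper, washed with 50 mM NaHCO3 and counted by scintillation. IC50 came from a sigmoidal dose-response fit, mean of at least three experiments.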

Assay [3] shares this target. Put plainly: Inhibition of His6-tagged p300 HAT domain (unknown origin) assessed as disruption of p300 and Histone H4 (1-21) peptide interaction incubated for 1 hr by Alpha assay. In a few lines:
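Varying compound concentrations were added in PBS with 0.5% BSA for 1 h. Signal was read with excitation at 680 nm and emission at 570 nm. A biotinylated His6 peptide served as an interference counter-control. IC50 came from a sigmoidal fit.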

Assay [4] has as its system MCF7. Nature of the assay: Antiproliferative activity against human MCF7 cells assessed as reduction in cell viability incubated for 6 days by Celigo-insitu cell cytometer analysis. The note with it: MCF7, 144 h.
For assay [5], the system named is MCF7. Put plainly: Antiproliferative activity against human tamoxifen-resistant MCF7 cells assessed as reduction in cell viability incubated for 6 days by Celigo-insitu cell cytometer analysis. Conditions: MCF7, 144 h.
For the next assay, the system named is PANC-1. Nature of the assay: Antiproliferative activity against human PANC1 cells assessed as reduction in cell viability incubated for 5 days by MTT assay. Conditions: PANC-1, 120 h. (In general: Tetrazolium dyes change colour on reduction, which living cells bring about.)
The nature of assay [6]: Antiproliferative activity against human MDAPanc28 cells assessed as reduction in cell viability incubated for 5 days by MTT assay. Conditions: MDA-Panc-28, 120 h.
The test system of another assay is Kasumi 1. Nature of the assay: Antiproliferative activity against human Kasumi-1 cells assessed as reduction in cell viability incubated for 5 days by XTT assay. The note with it: Kasumi 1, 120 h.
In assay [7] the target is T2, CREB-binding protein/Histone acetyltransferase p300 (Homo sapiens) (UniProt Q09472+Q92793). Put plainly: Inhibition of p300/CBP HAT domain in human Kasumi-1 cells assessed as reduction in H3K9 acetylation at 5 to 10 uM incubated for 12 hrs by Western blot analysis. It counts as cell-based. In a few lines: (§1)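 Kasumi-1 cells (10^6 per well) were treated with compound at 0, 5 and 10 µM for 12 h. Total histones were extracted, and 2 µg was run on SDS-PAGE and blotted to PVDF. Blots were probed for H3K9Ac, H3K18Ac, H3K27Ac and total H3, then with an anti-rabbit IgG secondary.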
T2 sequence (Q09472 whole entry, looked up, the tested form may be a part): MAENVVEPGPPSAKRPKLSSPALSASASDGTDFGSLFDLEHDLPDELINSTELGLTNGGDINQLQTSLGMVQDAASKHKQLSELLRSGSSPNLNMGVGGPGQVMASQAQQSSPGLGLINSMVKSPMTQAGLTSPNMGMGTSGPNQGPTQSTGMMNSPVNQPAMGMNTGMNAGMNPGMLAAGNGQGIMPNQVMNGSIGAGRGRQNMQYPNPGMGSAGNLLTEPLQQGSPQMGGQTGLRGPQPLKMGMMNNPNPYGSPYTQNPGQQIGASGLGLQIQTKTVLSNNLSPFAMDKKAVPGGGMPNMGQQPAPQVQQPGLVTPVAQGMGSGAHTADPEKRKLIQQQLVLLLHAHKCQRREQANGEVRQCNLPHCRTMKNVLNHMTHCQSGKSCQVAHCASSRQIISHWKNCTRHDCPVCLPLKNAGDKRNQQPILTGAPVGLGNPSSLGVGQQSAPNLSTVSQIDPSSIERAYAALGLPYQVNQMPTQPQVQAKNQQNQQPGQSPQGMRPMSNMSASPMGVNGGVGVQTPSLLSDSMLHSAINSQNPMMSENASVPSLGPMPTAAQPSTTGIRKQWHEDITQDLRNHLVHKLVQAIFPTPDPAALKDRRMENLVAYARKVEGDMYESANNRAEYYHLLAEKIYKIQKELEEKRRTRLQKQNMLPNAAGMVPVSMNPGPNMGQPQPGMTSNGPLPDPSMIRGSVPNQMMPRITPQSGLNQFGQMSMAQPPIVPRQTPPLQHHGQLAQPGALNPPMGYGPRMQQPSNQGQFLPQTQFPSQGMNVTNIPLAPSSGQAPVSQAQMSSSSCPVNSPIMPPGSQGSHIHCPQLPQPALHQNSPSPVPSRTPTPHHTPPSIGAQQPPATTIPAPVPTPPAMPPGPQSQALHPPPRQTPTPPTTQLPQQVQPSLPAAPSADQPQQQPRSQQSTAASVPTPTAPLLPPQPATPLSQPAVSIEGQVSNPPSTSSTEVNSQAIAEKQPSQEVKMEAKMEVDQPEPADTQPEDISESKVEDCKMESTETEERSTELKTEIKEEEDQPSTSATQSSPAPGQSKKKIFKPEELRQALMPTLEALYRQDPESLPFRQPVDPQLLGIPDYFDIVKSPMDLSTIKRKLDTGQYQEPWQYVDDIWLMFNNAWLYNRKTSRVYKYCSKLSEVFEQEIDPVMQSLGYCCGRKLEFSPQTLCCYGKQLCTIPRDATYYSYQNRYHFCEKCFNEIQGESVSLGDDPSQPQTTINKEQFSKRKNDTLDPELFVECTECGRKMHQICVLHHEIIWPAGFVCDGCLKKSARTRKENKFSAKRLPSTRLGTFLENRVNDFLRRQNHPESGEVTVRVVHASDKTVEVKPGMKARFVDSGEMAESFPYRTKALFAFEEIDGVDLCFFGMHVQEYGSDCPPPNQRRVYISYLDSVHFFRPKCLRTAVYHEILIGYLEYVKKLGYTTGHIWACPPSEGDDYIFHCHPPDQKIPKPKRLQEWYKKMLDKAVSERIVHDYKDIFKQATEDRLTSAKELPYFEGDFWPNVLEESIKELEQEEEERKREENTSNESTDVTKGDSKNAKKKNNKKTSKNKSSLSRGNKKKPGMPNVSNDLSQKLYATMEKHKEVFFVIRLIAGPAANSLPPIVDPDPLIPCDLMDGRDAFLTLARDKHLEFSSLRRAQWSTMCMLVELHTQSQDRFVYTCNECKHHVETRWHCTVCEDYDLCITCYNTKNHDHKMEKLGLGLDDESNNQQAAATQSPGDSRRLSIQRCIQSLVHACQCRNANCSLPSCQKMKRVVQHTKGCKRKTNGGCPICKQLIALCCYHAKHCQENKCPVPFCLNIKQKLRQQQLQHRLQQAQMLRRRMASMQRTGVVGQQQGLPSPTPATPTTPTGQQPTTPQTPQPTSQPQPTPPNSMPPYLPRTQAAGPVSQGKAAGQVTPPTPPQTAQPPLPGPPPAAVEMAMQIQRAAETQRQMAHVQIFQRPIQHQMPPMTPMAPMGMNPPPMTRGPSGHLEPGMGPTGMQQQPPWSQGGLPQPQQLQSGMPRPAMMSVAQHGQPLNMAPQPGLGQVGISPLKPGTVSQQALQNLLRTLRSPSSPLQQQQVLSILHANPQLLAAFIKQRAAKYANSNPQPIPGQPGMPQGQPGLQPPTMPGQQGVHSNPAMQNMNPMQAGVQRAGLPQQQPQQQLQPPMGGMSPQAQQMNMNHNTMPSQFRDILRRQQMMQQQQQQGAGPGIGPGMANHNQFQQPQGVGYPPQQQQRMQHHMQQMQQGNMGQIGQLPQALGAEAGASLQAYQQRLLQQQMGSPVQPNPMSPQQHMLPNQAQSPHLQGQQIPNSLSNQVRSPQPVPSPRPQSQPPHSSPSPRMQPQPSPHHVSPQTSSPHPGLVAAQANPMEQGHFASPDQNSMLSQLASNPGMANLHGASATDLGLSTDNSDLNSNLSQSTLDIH
T2 sequence (Q92793 whole entry, looked up, the tested form may be a part): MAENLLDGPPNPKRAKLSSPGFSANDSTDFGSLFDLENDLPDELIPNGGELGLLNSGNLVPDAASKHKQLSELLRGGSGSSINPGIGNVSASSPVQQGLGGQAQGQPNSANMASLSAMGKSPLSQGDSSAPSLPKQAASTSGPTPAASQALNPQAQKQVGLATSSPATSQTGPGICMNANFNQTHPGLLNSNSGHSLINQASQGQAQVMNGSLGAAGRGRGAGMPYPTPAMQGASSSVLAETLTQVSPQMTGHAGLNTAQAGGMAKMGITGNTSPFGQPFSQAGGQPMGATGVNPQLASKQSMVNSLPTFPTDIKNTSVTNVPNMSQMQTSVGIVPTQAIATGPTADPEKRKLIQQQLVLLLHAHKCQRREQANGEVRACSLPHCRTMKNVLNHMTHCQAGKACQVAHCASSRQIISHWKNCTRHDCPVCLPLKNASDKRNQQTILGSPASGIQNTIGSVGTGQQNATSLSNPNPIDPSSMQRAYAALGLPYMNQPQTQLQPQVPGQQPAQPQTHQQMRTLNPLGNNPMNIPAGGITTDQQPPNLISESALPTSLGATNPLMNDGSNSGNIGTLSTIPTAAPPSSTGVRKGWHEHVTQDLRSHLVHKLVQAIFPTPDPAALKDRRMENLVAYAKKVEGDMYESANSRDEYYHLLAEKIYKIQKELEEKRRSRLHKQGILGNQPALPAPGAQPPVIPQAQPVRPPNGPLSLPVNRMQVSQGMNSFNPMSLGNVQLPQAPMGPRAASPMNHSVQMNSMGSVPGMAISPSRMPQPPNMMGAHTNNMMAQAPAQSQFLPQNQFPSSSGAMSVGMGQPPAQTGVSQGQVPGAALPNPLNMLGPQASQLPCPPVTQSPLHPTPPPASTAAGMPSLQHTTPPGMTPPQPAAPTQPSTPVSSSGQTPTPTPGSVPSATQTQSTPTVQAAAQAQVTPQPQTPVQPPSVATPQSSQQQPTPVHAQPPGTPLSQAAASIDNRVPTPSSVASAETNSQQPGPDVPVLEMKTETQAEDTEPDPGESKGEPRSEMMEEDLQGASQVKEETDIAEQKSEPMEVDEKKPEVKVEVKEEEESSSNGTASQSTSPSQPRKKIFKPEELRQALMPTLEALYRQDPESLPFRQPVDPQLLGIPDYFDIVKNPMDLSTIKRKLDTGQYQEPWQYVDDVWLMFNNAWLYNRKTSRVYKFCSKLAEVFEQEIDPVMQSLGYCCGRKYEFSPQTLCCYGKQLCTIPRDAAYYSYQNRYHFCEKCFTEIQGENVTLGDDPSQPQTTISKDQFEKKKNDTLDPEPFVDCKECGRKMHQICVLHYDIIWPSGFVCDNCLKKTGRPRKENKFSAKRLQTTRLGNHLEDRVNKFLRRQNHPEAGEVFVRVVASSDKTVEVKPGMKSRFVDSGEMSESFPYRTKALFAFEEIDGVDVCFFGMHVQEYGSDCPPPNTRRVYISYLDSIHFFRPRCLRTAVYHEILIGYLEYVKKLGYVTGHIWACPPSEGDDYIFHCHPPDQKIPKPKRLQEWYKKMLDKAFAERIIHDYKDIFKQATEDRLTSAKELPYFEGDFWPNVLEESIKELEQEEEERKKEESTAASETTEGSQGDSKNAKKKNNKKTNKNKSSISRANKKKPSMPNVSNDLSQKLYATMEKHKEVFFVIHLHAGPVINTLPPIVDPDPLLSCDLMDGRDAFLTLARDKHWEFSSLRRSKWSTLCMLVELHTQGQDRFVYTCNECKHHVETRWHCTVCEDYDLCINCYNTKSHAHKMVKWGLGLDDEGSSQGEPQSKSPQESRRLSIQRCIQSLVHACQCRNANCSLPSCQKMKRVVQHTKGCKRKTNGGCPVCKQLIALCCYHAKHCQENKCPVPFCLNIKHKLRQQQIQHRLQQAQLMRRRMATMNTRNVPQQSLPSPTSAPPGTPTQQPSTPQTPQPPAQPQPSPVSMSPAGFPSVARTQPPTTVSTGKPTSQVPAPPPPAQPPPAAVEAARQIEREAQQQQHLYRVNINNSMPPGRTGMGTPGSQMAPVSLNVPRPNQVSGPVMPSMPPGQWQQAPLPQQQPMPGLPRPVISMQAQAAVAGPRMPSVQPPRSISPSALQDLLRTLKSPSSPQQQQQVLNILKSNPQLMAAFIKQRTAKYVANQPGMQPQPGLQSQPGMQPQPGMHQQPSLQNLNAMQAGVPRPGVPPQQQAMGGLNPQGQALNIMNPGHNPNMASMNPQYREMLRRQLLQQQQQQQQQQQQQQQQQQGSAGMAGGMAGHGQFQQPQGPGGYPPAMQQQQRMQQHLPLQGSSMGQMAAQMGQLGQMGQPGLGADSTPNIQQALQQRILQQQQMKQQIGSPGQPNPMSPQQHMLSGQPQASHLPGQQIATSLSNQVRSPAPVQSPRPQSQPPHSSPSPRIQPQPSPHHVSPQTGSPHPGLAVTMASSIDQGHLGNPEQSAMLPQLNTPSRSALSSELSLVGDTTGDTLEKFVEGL
In general terms: A western blot detects proteins with antibodies after separation by electrophoresis.

Assay [8] has as its target T2, CREB-binding protein/Histone acetyltransferase p300 (Homo sapiens). Put plainly: Inhibition of p300/CBP HAT domain in human Kasumi-1 cells assessed as reduction in H3K18 acetylation at 5 to 10 uM incubated for 12 hrs by Western blot analysis. It counts as cell-based. In short, it runs like this: as §1
For assay [9] the target is unchanged. Put plainly: Inhibition of p300/CBP HAT domain in human Kasumi-1 cells assessed as reduction in H3K27 acetylation at 5 to 10 uM incubated for 12 hrs by Western blot analysis. The assay is classed as cell-based. In short, it runs like this:
as §1

Another assay deals with CREB-binding protein (Homo sapiens, UniProt Q92793). Put plainly: Inhibition of recombinant human GST-tagged CBP HAT domain expressed in Escherichia coli BL21 codon plus cells using Histone H3 peptide (1 to 21) and [3H]acetyl-CoA as substrate preincubated with enzyme for 10 mins followed by substrate addition and measured after 30 mins by scintillation counting method. In a few lines:
(§2)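 CBP, PCAF and Myst3 HAT proteins were prepared like GST-p300-HAT: expressed in E. coli BL21-CodonPlus, purified on glutathione resin, then by gel filtration. Inhibition was measured in the same radiometric filter assay with [3H]Ac-CoA and histone H3 (1-21) peptide, read by scintillation counting.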

The target in assay [10] is Histone acetyltransferase KAT2B (Homo sapiens, UniProt Q92831). Nature of the assay: Inhibition of recombinant human GST-tagged PCAF expressed in Escherichia coli BL21 codon plus cells using Histone H3 peptide (1 to 21) and [3H]acetyl-CoA as substrate preincubated with enzyme for 10 mins followed by substrate addition and measured after 30 mins by scintillation counting method. In a few lines: as §2

The target in assay [11] is Histone acetyltransferase KAT6A (Homo sapiens, UniProt Q92794). Put plainly: Inhibition of recombinant human GST-tagged Myst3 expressed in Escherichia coli BL21 codon plus cells using Histone H3 peptide (1 to 21) and [3H]acetyl-CoA as substrate preincubated with enzyme for 10 mins followed by substrate addition and measured after 30 mins by scintillation counting method. In a few lines:
as §2

Assay [12] has as its target Lysine-specific histone demethylase 1A (Homo sapiens) (UniProt O60341). Put plainly: Inhibition of LSD1 (unknown origin) at 50 uM.
A short description of assay [13]: Inhibition of p300 HAT domain (1287-1652 residues) (unknown origin) harboring regulatory auto-acetylation loop deletion mutant and M1652G mutant using H4-15 peptide as substrate preincubated with enzyme and substrate for 10 mins followed by addition of [12C]acetylCoA and [14C]acetylCoA for 10 mins by phosphor-imaging analysis. On the set-up: species or system Homo sapiens.

SMILES strings stand for the structures. Activity calls are given as the source filed them. The calls are words filed in the database; no cut-off is given here.

T1 sequence (Q09472 whole entry, the tested form may be a part): as the sequence (Q09472 whole entry, looked up, the tested form may be a part) above
Chain of CREB-binding protein (Q92793 whole entry, the tested form may be a part): as the sequence (Q92793 whole entry, looked up, the tested form may be a part) above

With `CC(C)(C)c1ccc(-c2csc(CNCC3CCNCC3)n2)cc1`, the inhibition in assay [1] is 10%.
Consider `NCc1ccc(-c2cc(CNCC3CCNCC3)sc2-c2ccc(CN)cc2)cc1`, for which the inhibition in assay [1] is 0%. For the same compound, the IC50 in [2] was greater than 10 µM. Also, the inhibition result in [3], in assay [7], in assay [8] and in [9] was “inactive” in each case. The EC50 (in the assay on MCF7 [4]; in the assay with MCF7 [5]; with PANC-1; in [6]; with Kasumi 1) was greater than 30 µM throughout.
Turning to `CC(C)(C)c1ccc(-c2sc(C(=O)NCC3CCNCC3)cc2-c2ccoc2)cc1`, the inhibition in assay [1] was determined as 36%. Also, in assay [2], the IC50 was greater than 10 µM.
Take `COc1ccc(-c2ccc(-c3cc(C(=O)NCC4CCNCC4)sc3-c3ccc(-c4ccc(OC)cc4)cc3)cc2)cc1`: the half-maximal inhibitory concentration (IC50) in assay [2] turned out to be 2.8 µM.
`CCCCc1ccc(-c2cc(CNCC3CCNCC3)sc2-c2ccc(CCCC)cc2)cc1`: in assay [1], the inhibition is 10%. Moreover, in assay [2], the IC50 was greater than 10 µM.
On to `c1cc(-c2ccc(-c3cc(CNCC4CCNCC4)sc3-c3ccc(CN4CCCCC4)cc3)cc2)co1`, for which the IC50 in assay [2] worked out at 4.6 µM.
Take `CC(C)(C)c1ccc(-c2sc(C(=O)NCC3CCNCC3)cc2-c2ccc(-c3ccoc3)cc2)cc1`: the IC50 in assay [2] came out at 7.4 µM.
On to `CC(C)(C)c1ccc(-c2cc(CNCC3CCNCC3)sc2-c2ccc(C(C)(C)C)cc2)cc1`, for which the IC50 on CREB-binding protein is 1.2 µM; in assay [10] it was greater than 50 µM; in assay [11] it was greater than 50 µM. Further, in [12], the inhibition result is “inactive”. For the same compound, the EC50 was found to be 2.8 µM in the assay on MCF7 [4]; 3.4 µM in the assay on MCF7 [5]; 1 µM in the assay on PANC-1; 2.8 µM in assay [6]; 2.6 µM in the assay on Kasumi 1.
Turning to `CC(C)(C)c1ccc(-c2csc(C(=O)NCC3CCNCC3)n2)cc1`, the inhibition in assay [1] is 18%.
Turning to `CC(C)(C)c1ccc(-c2cc(CNC3CCNCC3)sc2-c2ccc(C(C)(C)C)cc2)cc1`, in [2], the IC50 is 5 µM.
On to `CC(C)(C)c1ccc(-c2cc(CNCC3CCNCC3)sc2-c2ccc(CN)cc2)cc1`, for which the IC50 in assay [2] came to 2 µM.
In the case of `CC(C)(C)c1ccc(-c2cc(CN3CCOCC3)sc2-c2ccc(C(C)(C)C)cc2)cc1`, the inhibition in assay [1] amounted to 20%. In assay [2], the IC50 was greater than 10 µM.
As to `CC(C)(C)c1ccc(-c2cc(CNCCC3CCNCC3)sc2-c2ccc(C(C)(C)C)cc2)cc1`, the IC50 in [2] stood at 2.2 µM.
With `CC(C)(C)c1ccc(-c2sc(C(=O)NCC3CCNCC3)cc2-c2cccnc2)cc1`, the inhibition in assay [1] amounted to 31%. Besides, in [2], the IC50 was greater than 10 µM.
On to `CC(C)(C)c1ccc(-c2nc(CNCC3CCNCC3)sc2-c2ccc(C(C)(C)C)cc2)cc1`, for which the half-maximal inhibitory concentration (IC50) in assay [2] was found to be 8.6 µM.
In the case of `COc1ccc(-c2ccc(-c3cc(CNCC4CCNCC4)sc3-c3ccc(-c4ccc(OC)cc4)cc3)cc2)cc1`, in [2], the IC50 came out at 7.4 µM.
The compound `CC1=NN(c2ccc(C(=O)O)cc2)C(=O)/C1=C\c1ccc(-c2cc(C)c(C)cc2[N+](=O)[O-])o1` registered an IC50 in assay [13] of 1.6 µM.
`CC(C)(C)c1ccc(-c2cc(CNCCCCCCN)sc2-c2ccc(C(C)(C)C)cc2)cc1`: the IC50 in [2] came out at 1.4 µM.
Consider `COc1ccc(-c2cc(CNCC3CCNCC3)sc2-c2ccc(OC)c(OC)c2)cc1OC`, for which, in assay [1], the inhibition was 0%. The IC50 in [2] was greater than 10 µM. In addition, the EC50 in the assay on MCF7 [4] is greater than 30 µM; in the assay with MCF7 [5] it was greater than 30 µM; in the assay with PANC-1, greater than 30 µM; in [6] it was greater than 30 µM; with Kasumi 1 it was 18.7 µM.
As to `O=C(NCC1CCNCC1)c1cc(-c2ccc(-c3ccoc3)cc2)c(-c2ccc(-c3ccoc3)cc2)s1`, the IC50 in [2] was 1.6 µM.
Turning to `CC(C)(C)c1ccc(-c2sc(CNCC3CCNCC3)cc2-c2ccc(CN)cc2)cc1`, the inhibition in assay [1] is 35%. The IC50 in assay [2] is greater than 10 µM.
The corresponding values for `c1cc(-c2cc(CNCC3CCNCC3)sc2-c2ccoc2)co1` are 23% and greater than 10 µM.
As to `CC(C)(C)c1ccc(-c2cc(CN3CCNCC3)sc2-c2ccc(C(C)(C)C)cc2)cc1`, the inhibition in [1] came out at 5%. Moreover, in assay [2], the IC50 was greater than 10 µM.
`c1cc(-c2ccc(-c3cc(CNCC4CCNCC4)sc3-c3ccc(-c4ccoc4)cc3)cc2)co1`: in assay [2], the IC50 is 1.7 µM.
Take `c1cc(-c2ccc(-c3ncc(CNCC4CCNCC4)nc3-c3ccc(-c4ccoc4)cc3)cc2)co1`: the inhibition in assay [1] was 25%.
As to `CC(C)(C)c1ccc(-c2sc(C(=O)NCC3CCNCC3)cc2-c2ccc(CN3CCNCC3)cc2)cc1`, the inhibition in assay [1] was determined as 12%. Also, in [2], the IC50 was greater than 10 µM.
Turning to `CC(C)(C)c1ccc(-c2cc(COCC3CCNCC3)sc2-c2ccc(C(C)(C)C)cc2)cc1`, the inhibition in assay [1] came to 0%. In [2], the IC50 is greater than 10 µM.
In the case of `CC(C)(C)c1ccc(-c2sc(C(=O)NCC3CCNCC3)cc2-c2ccc(CN)cc2)cc1`, in [2], the IC50 turned out to be 10 µM.
As for `CC(C)(C)c1ccc(-c2cc(CNCCCN)sc2-c2ccc(C(C)(C)C)cc2)cc1`, the IC50 in assay [2] worked out at 3 µM.
Still for that read-out and setting: next, `O=C(NCC1CCNCC1)c1cc(-c2ccc(CN3CCCCC3)cc2)c(-c2ccc(-c3ccoc3)cc2)s1`: 1.6 µM; `CC(C)(C)c1ccc(-c2sc(CNCC3CCNCC3)cc2-c2ccc(-c3ccoc3)cc2)cc1`: 5.8 µM.
Regarding `CC(C)(C)c1ccc(-c2cc(C(=O)NCC3CCNCC3)sc2-c2ccc(C(C)(C)C)cc2)cc1`, in assay [2], the IC50 was 8.6 µM. For the same compound, in assay [12], the inhibition result is “inactive”.
With `CC(C)(C)c1ccc(-c2nc(C(=O)NCC3CCNCC3)sc2-c2ccc(C(C)(C)C)cc2)cc1`, the IC50 in [2] was 2.4 µM.
As to `CC(C)(C)c1ccc(-c2sc(CNCC3CCNCC3)c(Br)c2-c2ccc(C(C)(C)C)cc2)cc1`, in assay [2], the IC50 came to 1.8 µM.
Regarding `c1ccc(-c2cccc(-c3cc(CNCC4CCNCC4)sc3-c3cccc(-c4ccccc4)c3)c2)cc1`, the inhibition in assay [1] was 18%. Moreover, the IC50 in assay [2] is greater than 10 µM.
Turning to `OCc1ccc(-c2cc(CNCC3CCNCC3)sc2-c2ccc(CO)cc2)cc1`, in assay [1], the inhibition was 22%. Besides, the IC50 in assay [2] is greater than 10 µM.

As usually defined, the inhibition is the share of the control response that was lost under treatment. By IC50 is commonly meant the point on the concentration scale where inhibition reaches its midpoint. As usually defined, the EC50 is the concentration giving half of the maximal effect.
